Measurements of several laboratories.
FLT3 R834Q: Receptor-type tyrosine-protein kinase FLT3 (FLT3, Homo sapiens, UniProt P36888, R834Q)
FLT3 N841I: Receptor-type tyrosine-protein kinase FLT3 (FLT3, Homo sapiens, UniProt P36888, N841I)
FLT3: Receptor-type tyrosine-protein kinase FLT3 (FLT3, Homo sapiens, UniProt P36888)
FLT3 D835V: Receptor-type tyrosine-protein kinase FLT3 (FLT3, Homo sapiens, UniProt P36888, D835V)
FLT3 D835H: Receptor-type tyrosine-protein kinase FLT3 (FLT3, Homo sapiens, UniProt P36888, D835H)
FLT3 D835Y: Receptor-type tyrosine-protein kinase FLT3 (FLT3, Homo sapiens, UniProt P36888, D835Y)
FLT3 K663Q: Receptor-type tyrosine-protein kinase FLT3 (FLT3, Homo sapiens, UniProt P36888, K663Q)
FLT3 autoinhibited: Receptor-type tyrosine-protein kinase FLT3, autoinhibited (FLT3, Homo sapiens, UniProt P36888)

Structure (SMILES) | target | observed | method | tested at | remaining binding [%]
O=C(Nc1c[nH]nc1C(=O)NC1CCNCC1)c1cc(F)cc(F)c1 | FLT3 R834Q | binding | competition with immobilised ligand | 1 µM | 94
Cc1cnc(Nc2ccc(C(=O)N3CCC(N4CCCC4)CC3)cc2)nc1-c1cc2ccccc2s1 | FLT3 N841I | binding | competition with immobilised ligand | 1 µM | 0
C[C@@H]1CCN(c2nccc(-c3cnn4ncccc34)n2)C1 | FLT3 | binding |  | 1 µM | 100
COc1cnc(Nc2cccc(S(N)(=O)=O)c2)nc1N1CCN(c2ccccc2)CC1 | FLT3 D835V | binding | competition with immobilised ligand | 1 µM | 49
O=c1nc(-c2ccccn2)sc2ccccc12 | FLT3 | binding | competition with immobilised ligand | 1 µM | 93
C=CC(=O)N1CCC(C(=O)NCC(=O)N2CCN(c3nc(-c4cnc(N)nc4C(F)F)nc(N4CCOCC4)n3)CC2)CC1 | FLT3 D835H | binding | competition with immobilised ligand | 1 µM | 100
CN1CCN(c2ccc(Nc3nccc(-c4ccccc4)n3)cc2C(F)(F)F)CC1 | FLT3 D835Y | binding |  | 10 µM | 1.3
COc1ccnn2ncc(-c3ccnc(N(C)C)n3)c12 | FLT3 D835Y | binding |  | 1 µM | 97
COc1ncc2cc3ccccc3nc2c1C#N | FLT3 R834Q | cell-free assay | competition with immobilised ligand | 5 µM | 92
F[C@@H]1CCN(c2nccc(-c3cnn4ncccc34)n2)C1 | FLT3 R834Q | binding |  | 1 µM | 100
Nc1ncc2c(n1)-c1c([nH]c3ccc(C#CC4CC4)cc13)CCCC2 | FLT3 K663Q | binding | competition with immobilised ligand | 1 µM | 77
CC1=C(C#N)C(c2ccc3c(c2)c(NC(=O)c2ccccc2C)nn3C)C(C#N)=C(C)N1 | FLT3 N841I | cell-free assay | competition with immobilised ligand | 1 µM | 74
c1cncc(-c2cccc(Nc3nccc(NC4CCCCC4)n3)c2)c1 | FLT3 K663Q | binding | competition with immobilised ligand | 10 µM | 1.1
CN1CCN(c2ccc(Nc3nccc(-c4cccc([N+](=O)[O-])c4)n3)cc2C(F)(F)F)CC1 | FLT3 K663Q | binding |  | 10 µM | 0.2
CS(=O)(=O)c1cc(C2(NC(=O)c3cncc4c3cnn4-c3ccc(F)cc3)CC2)ccn1 | FLT3 D835V | cell-free assay | competition with immobilised ligand | 1 µM | 100
COc1cnc(Nc2cccc(S(N)(=O)=O)c2)nc1N1CCN(c2ccccc2)C(=O)C1 | FLT3 K663Q | binding | competition with immobilised ligand | 1 µM | 87
CC1CCCN1c1nccc(-c2cnn3ncccc23)n1 (stereo not drawn) | FLT3 N841I | binding |  | 1 µM | 75
O=C(c1ccc(Nc2ncc(Cl)c(-c3cc4ccccc4s3)n2)cc1)N1CCC(N2CCCC2)CC1 | FLT3 autoinhibited | binding | competition with immobilised ligand | 1 µM | 27

Structure (SMILES) | target | observed | method | tested at | remaining binding [%]
O=C(NC1CCC1)c1ccc2nc(-c3cccc(NS(=O)(=O)NCCN4CCCCC4)c3)cn2c1 | Receptor-type tyrosine-protein kinase FLT3 (FLT3, Homo sapiens, UniProt P36888, D835V/ITD) | cell-free assay | competition with immobilised ligand | 10 µM | 37
N[C@H]1CCN(c2nccc(-c3cnn4ncccc34)n2)C1 | FLT3 N841I | binding |  | 1 µM | 84
O=C(c1ccc(Nc2ncc(Cl)c(-c3ccc(Cl)s3)n2)cc1)N1CCC(N2CCCC2)CC1 | Receptor-type tyrosine-protein kinase FLT3 (FLT3, Homo sapiens, UniProt P36888, ITD) | binding | competition with immobilised ligand | 1 µM | 0.35
Cc1c(NC(=O)c2cc(C(N)=O)nc3cc(F)ccc23)c(C(F)(F)F)nn1Cc1ccc(C(C)(C)C)cc1 | FLT3 R834Q | cell-free assay | competition with immobilised ligand | 1 µM | 100
C[C@@H](c1ccc(-n2cnc3c(N)ncnc32)cc1)N1CCc2nn(C)c(Cc3ccccc3)c2C1=O | FLT3 K663Q | binding | competition with immobilised ligand | 0.1 µM | 77
NS(=O)(=O)c1cc(NC(=O)C2(c3ccccc3Cl)CC2)ccc1Oc1cccc(Cl)c1 | FLT3 D835Y | cell-free assay | competition with immobilised ligand | 1 µM | 100
CCN1CCN(Cc2ccc(C(=O)Nc3ccc(C)c(Oc4ccc5c(c4)CC(=O)N5)c3)cc2C(F)(F)F)CC1 | FLT3 D835H | binding | competition with immobilised ligand | 1 µM | 100
O=C(c1ccc(Nc2nccc(-c3cc4ccccc4s3)n2)cc1)N1CCC(N2CCCC2)CC1 | FLT3 D835Y | binding | competition with immobilised ligand | 1 µM | 28
CNC(=O)[C@@H]1CC[C@@H](n2c(-c3ccc4cnccc4c3)nc3ccc(C(=O)NCc4cccc(C(N)=O)c4)cc32)C1 | FLT3 D835V | binding | competition with immobilised ligand | 1 µM | 94
c1cnn2ncc(-c3ccnc(N4CCC45COC5)n3)c2c1 | FLT3 D835H | binding |  | 1 µM | 64
CCCCN(CCCC)C(=O)CN1C[C@@H](c2cc(OC)c3c(c2)OCO3)[C@H](C(=O)O)[C@H]1CC(C)(C)CCC | FLT3 D835Y | cell-free assay | competition with immobilised ligand | 1 µM | 75.2
O=C(NCC1CCOCC1)c1n[nH]cc1NC(=O)c1c(F)cccc1F | FLT3 | binding | competition with immobilised ligand | 1 µM | 92
CN(C)c1nccc(-c2cnn3ncccc23)n1 | FLT3 D835Y | binding |  | 1 µM | 100
O=C(NCCCN1CCOCC1)c1ccc(Nc2nccc(-c3cc4ccccc4s3)n2)cc1 | FLT3 K663Q | binding | competition with immobilised ligand | 1 µM | 35
CN(C)C(=O)Cn1cc(-c2nc([C@@](C)(c3ccc(-c4cnc(N)nc4)cc3)C3CC3)no2)cn1 | FLT3 | cell-free assay | competition with immobilised ligand | 1 µM | 97
O=C(NCCCN1CCOCC1)c1ccc(Nc2ncc(Cl)c(-c3ccc(Cl)s3)n2)cc1 | FLT3 K663Q | binding | competition with immobilised ligand | 1 µM | 2
Cc1cnn2ncc(-c3ccnc(N(C)C)n3)c2c1 | FLT3 K663Q | binding |  | 1 µM | 100
CCC(=N\O)/C(C)=C/c1ccc(F)cc1 | FLT3 autoinhibited | cell-free assay | competition with immobilised ligand | 1 µM | 86
